Assay results reported in ChEMBL document CHEMBL1629447, “Antitumor agents 286. Design, synthesis, and structure-activity relationships of 3'R,4'R-disubstituted-2',2'-dimethyldihydropyrano[2,3-f]chromone (DSP) analogues as potent chemosensitizers to overcome multidrug resistance” (2010).
Values after ≈ are worked out from the molar mass of the structure shown. Active and inactive are the calls of the source. The rule behind the calls is not given here.

What was measured:
KBVIN [1] = test: Inhibition of Pgp-mediated multidrug resistance in human KBVIN cells assessed as chemosensitization activity measured by increase in vincristine-induced cytotoxicity at 1 ug/mL by SRB assay relative to untreated control; format: cell-based
[2] = Cytotoxicity in human KBVIN cells by SRB assay; format: functional
In short: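 Cellular protein read by sulforhodamine B staining, absorbance 562 nm. GI50 is the concentration giving 50% lower absorbance than untreated cells, taken from replicate dose-response curves.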

KBVIN [3] = test: Inhibition of Pgp in human KBVIN cells assessed as facilitation of in calcein-AM accumulation by […]; format: cell-based
In short: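 KB-Vin (MDR) cells, 10,000 per well, adhered one day in medium with 5% FBS. Pre-exposed to test compound at several concentrations for 30 min at 37 °C, then given fresh medium with 1 μM calcein-AM plus compound for 30 min at 37 °C. Washed with cold PBS in low light, lysed in 20 mM Tris-HCl, fluorescence read Ex 494/Em 517 nm. Verapamil as inhibitor control; two or more independent experiments.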

| Compound | fold change (FC) (KBVIN [1]) | GI50 [2] [µg/mL] | inhibition (KBVIN [3]) |
| --- | --- | --- | --- |
| CCc1cc(=O)c2ccc3c(c2o1)[C@@H](OC(=O)c1cccc(OC)c1)[C@@H](OC(=O)c1cccc(OC)c1)C(C)(C)O3 | 27.1 | > 35.8 |  |
| CCc1cc(=O)c2ccc3c(c2o1)[C@@H](OC(=O)c1ccc([N+](=O)[O-])cc1)[C@@H](OC(=O)c1ccc([N+](=O)[O-])cc1)C(C)(C)O3 | 203 | > 34 |  |
| CCc1cc(=O)c2ccc3c(c2o1)[C@@H](OC(=O)N(C)C)[C@@H](OC(=O)N(C)C)C(C)(C)O3 | < 12.2 | > 20 |  |
| CCc1cc(=O)c2ccc3c(c2o1)[C@@H](OC(=O)Cc1ccccc1)[C@@H](OC(=O)Cc1ccccc1)C(C)(C)O3 | 81.3 | 8.33 (≈ 15.8 µM) |  |
| CCc1cc(=O)c2ccc3c(c2o1)[C@@H](OC(=O)N1CCCCC1)[C@@H](OC(=O)N1CCCCC1)C(C)(C)O3 | 22.2 | > 20 |  |
| CCc1cc(=O)c2ccc3c(c2o1)[C@@H](OC(=O)/C=C/c1ccccc1)[C@@H](OC(=O)/C=C/c1ccccc1)C(C)(C)O3 | 222 | 9.44 (≈ 17.1 µM) |  |
| COc1ccc(CCN(C)CCCC(C#N)(c2ccc(OC)c(OC)c2)C(C)C)cc1OC (configuration not stated) [VERAPAMIL] | 141 | > 31.5 |  |
| CCCCN(CCCC)C(=O)O[C@@H]1c2c(ccc3c(=O)cc(CC)oc23)OC(C)(C)[C@@H]1OC(=O)N(CCCC)CCCC | < 12.2 | > 20 |  |
| CCc1cc(=O)c2ccc3c(c2o1)[C@@H](OC(=O)c1ccc(C#N)cc1)[C@@H](OC(=O)c1ccc(C#N)cc1)C(C)(C)O3 | 188 | > 5.5 | Active |
| CCc1cc(=O)c2ccc3c(c2o1)[C@@H](OC(=O)c1ccccc1OC)[C@@H](OC(=O)c1ccccc1OC)C(C)(C)O3 | 28.1 | > 31.5 |  |
| CCc1cc(=O)c2ccc3c(c2o1)[C@@H](OC(=O)C1CCCCC1)[C@@H](OC(=O)C1CCCCC1)C(C)(C)O3 | < 12.2 | > 20 |  |
| CCc1cc(=O)c2ccc3c(c2o1)[C@@H](OC(=O)c1ccccc1)[C@@H](OC(=O)c1ccccc1)C(C)(C)O3 | < 12.2 | 8.79 (≈ 17.6 µM) |  |
| CCc1cc(=O)c2ccc3c(c2o1)[C@@H](OC(=O)c1ccc(C)cc1)[C@@H](OC(=O)c1ccc(C)cc1)C(C)(C)O3 | 349 | 20.6 (≈ 39.1 µM) |  |
| CCc1cc(=O)c2ccc3c(c2o1)[C@@H](OC(=O)c1cccc(C(F)(F)F)c1)[C@@H](OC(=O)c1cccc(C(F)(F)F)c1)C(C)(C)O3 | < 12.2 | > 31.5 |  |
| CCc1cc(=O)c2ccc3c(c2o1)[C@@H](OC(=O)c1ccc(OC)cc1)[C@@H](OC(=O)c1ccc(OC)cc1)C(C)(C)O3 | 257 | 9 (≈ 16.1 µM) | Active |
| CCc1ccc(C(=O)O[C@@H]2c3c(ccc4c(=O)cc(CC)oc34)OC(C)(C)[C@@H]2OC(=O)c2ccc(CC)cc2)cc1 | 20.3 | > 13.6 |  |
| CCc1cc(=O)c2ccc3c(c2o1)[C@@H](OC(=O)c1cccc(C#N)c1)[C@@H](OC(=O)c1cccc(C#N)c1)C(C)(C)O3 | 160 | > 2.5 |  |
| CCc1cc(=O)c2ccc3c(c2o1)[C@@H](OC(=O)c1ccccc1C(F)(F)F)[C@@H](OC(=O)c1ccccc1C(F)(F)F)C(C)(C)O3 | < 12.2 | > 31.5 |  |
| CCc1cc(=O)c2ccc3c(c2o1)[C@@H](OCc1ccccc1)[C@@H](OCc1ccccc1)C(C)(C)O3 | 40.7 | > 15.7 |  |
| CCc1cc(=O)c2ccc3c(c2o1)[C@@H](OC(=O)/C=C/c1ccc(OC)cc1)[C@@H](OC(=O)/C=C/c1ccc(OC)cc1)C(C)(C)O3 | 287 | > 36.4 |  |
| CCc1cc(=O)c2ccc3c(c2o1)[C@@H](OC(=O)N(CC)CC)[C@@H](OC(=O)N(CC)CC)C(C)(C)O3 | 116 | > 20 |  |
| CCc1cc(=O)c2ccc3c(c2o1)[C@@H](OC(=O)CCc1ccccc1)[C@@H](OC(=O)CCc1ccccc1)C(C)(C)O3 | 106 | 10.1 (≈ 18.2 µM) |  |
| CCc1cc(=O)c2ccc3c(c2o1)[C@@H](OC(=O)c1ccc(C(F)(F)F)cc1)[C@@H](OC(=O)c1ccc(C(F)(F)F)cc1)C(C)(C)O3 | 16.3 | > 31.5 |  |
| CCc1cc(=O)c2ccc3c(c2o1)[C@@H](OC(=O)N1CCCC1)[C@@H](OC(=O)N1CCCC1)C(C)(C)O3 | 24.9 | > 20 |  |
| CCc1cc(=O)c2ccc3c(c2o1)[C@@H](OC(=O)Cc1ccc(OC)cc1)[C@@H](OC(=O)Cc1ccc(OC)cc1)C(C)(C)O3 | 34.4 | 13.3 (≈ 22.7 µM) |  |
